RanGTP-Impb inh – inhibitors of RanGTP-importin-beta interaction, primary screen, biochemical, FRET, CFP-Ran, YFP-importin-beta, homogeneous; AID 2216; cell-free CFP-Ran/YFP-importin-beta FRET ratio; hit rate 1.1% among 300,000; inhibition, % (concentration not given with the values);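 active = more than half of the replicate wells show a fall in the fluorescence ratio signal beyond about 16%, limit read from the data, passing the limit was not always enough; inconclusive = exactly half of the replicate wells pass the set limit; inactive = fewer than half of replicates pass the limit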;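 note: 0% = DMSO wells and 100% = Ran loaded with GDP instead of GTP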
Platelet DG rel – modulates dense granule release in human platelets. human platelet-rich plasma, SFLLRN dense granule ATP release, luminescence. inhibition, %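 (compounds screened at 7.5 µM in platelet-rich plasma)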. hit rate 0.22% among 300,000;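 active = mean replicate score, as percent of positive control, at or above 50; inconclusive = mean below 50 but at least one replicate at or above 50; inactive = mean and every replicate below 50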
Runt-SMMHC FRET – blocks binding of human RUNX1 Runt domain to CBFb-SMMHC; Q01196+Q13951; Cerulean-Runt/Venus-CBFb-SMMHC FRET ratio 530/480, 1 h; hit rate 0.74% among 220,000; inhibition, % at 20 µM; AID 1434;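 active = mean inhibition across duplicate retests at 20 µM reaching about 50%, limit read from the data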;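 note: 0% = DMSO wells and 100% = wells with excess untagged CBFb-SMMHC; inhibitors lower the FRET ratio by blocking Runt binding to CBFb-SMMHC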
Rce1 inh – yeast Ras-converting enzyme inhibition. Q03530. yeast membranes, quenched prenylated peptide cleavage fluorescence. calls only. hit rate 0.27% among 290,000;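 active = fall in fluorescence gain of 50% or more versus controls, with final raw signal at or below 3038400; inconclusive = same 50% fall but final raw signal above 3038400; inactive = fall in fluorescence gain under 50%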;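 note: plate controls were neutral control wells for no effect and wells lacking membranes for full effect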
Target sequence (Q03530 whole entry, looked up): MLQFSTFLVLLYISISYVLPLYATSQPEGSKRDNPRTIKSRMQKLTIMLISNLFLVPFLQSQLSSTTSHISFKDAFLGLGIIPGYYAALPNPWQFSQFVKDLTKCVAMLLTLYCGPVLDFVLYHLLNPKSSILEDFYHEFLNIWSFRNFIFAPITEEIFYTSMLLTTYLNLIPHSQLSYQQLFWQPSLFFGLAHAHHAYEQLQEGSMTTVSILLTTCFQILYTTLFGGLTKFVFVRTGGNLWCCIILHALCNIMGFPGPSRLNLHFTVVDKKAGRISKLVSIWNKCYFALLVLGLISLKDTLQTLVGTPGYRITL
Runt-CBFb FRET – blocks binding of human RUNX1 Runt domain to CBFb | Cerulean-Runt/Venus-CBFb FRET ratio 530/480, 1 h | AID 1496 | inhibition, % at 20 µM | hit rate 0.46% among 220,000;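 active = inhibition over about 50% at 20 µM in the single-dose screen, limit read from the data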;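 note: 0% = DMSO wells and 100% = excess unlabeled CBFb competitor control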
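Assay system: Cerulean-tagged RUNX1 Runt domain (FRET donor) fusion protein / Amount: 100 nM each of Venus-CBFb and Cerulean-Runt domain / Medium: Tris buffer pH 7.5 with salts and BSA / Also added: Venus-CBFb 100 nM / Schedule: 1 h complex formation plus 1 h compound treatment, room temperature / Signal: FRET fluorescence / Read-out: loss of energy transfer signal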
Numbers without * were called inactive; i = inactive; ? = inconclusive; . = no result given; + = active, no number. Shown are actives, neighbours in structure and some others; about 1.8% of the full set was active somewhere.

SMILES	RanGTP-Impb inh	Platelet DG rel	Runt-SMMHC FRET	Rce1 inh	Runt-CBFb FRET
CC12CCC(=O)N1C(C(=O)Nc1nc3ccc(Cl)cc3s1)CS2 (stereo not given)	2.8	8.0	.	i	.
Cc1cc(=O)oc2cc(NS(=O)(=O)c3ccccc3)ccc12	3.2	2.1	91.1*	i	38.2
CCn1nnnc1SCC(=O)c1cccc(OC)c1	0.6	-0.1	3.7	i	2.3
COc1cc(C2SCC(=O)N2Cc2ccccc2)ccc1O (stereo not given)	17.1*	0.4	.	i	.
CCn1nc(NC(=O)C(C)C)c2cc3cccc(C)c3nc21	48.3*	7.3	.	i	.
COc1ccc(/C=N/Nc2nc3ccccc3s2)cc1O	1.6	53.6*	-2.0	i	-1.8
COc1cc2ccccc2cc1C(=O)Nc1ccc(O)cc1	-2.6	3.1	.	i	.
Cn1c(=O)c2c(nc(Br)n2CCSc2ncccn2)n(C)c1=O	24.7*	1.3	-1.5	i	-0.5
C/C(=N\Nc1nc(-c2ccccc2)cs1)c1cccs1	2.4	-10.9	7.1	i	21.2
COc1ccc(C2CC(c3cccs3)=NN2C(=O)CSc2nc3ccccc3s2)cc1 (stereo not given)	6.4	11.8	1.8	i	-1.2
COc1cc(-c2nc3ccccn3c2/N=C/c2cccc(OC)c2O)ccc1O	3.2	0.0	-13.9	+	0.8
C=CCn1c(N)c(C(=O)Nc2cccc(C)c2)c2nc3ccccc3nc21	22.4*	5.2	8.3	i	5.7
CCn1nc(NC(C)=O)c2cc3ccc(C)cc3nc21	3.6	6.4	.	i	.
N#Cc1cc2cc3c(cc2nc1SCC(=O)N1CCOCC1)OCCO3	7.8	-23.9	.	i	.
Cc1ccc2nc(N(CCN(C)C)C(=O)c3ccc4ccccc4c3)sc2c1	-0.8	-8.5	.	+	.
CCCN1CC=C2C(C#N)=C(N)C(C#N)(C#N)C(c3cccc(OC)c3OC)C2C1 (stereo not given)	104.0*	0.9	77.6*	i	94.5*
Cc1cc2nc(=O)c(/C=C3\C=Nc4ccccc43)c(N)n2o1	46.8*	1.5	-45.2	i	-4.7
Cc1ccnc(NC(=O)CCNC(=O)c2ccc(Cl)cc2)c1	-3.1	-5.3	.	i	.
N#Cc1c(OCC(=O)c2ccccc2)nc2c(c1-c1ccco1)CCc1ccccc1-2	-2.7	-4.8	-15.0	+	-0.9
O=c1c2ccccc2[nH]c(=S)n1CCCn1ccnc1	-4.7	2.7	.	i	.
CCN(CC)c1cc(C)c(C#N)c2nc3ccccc3n12	31.9*	7.9	90.1*	i	55.0*
CCOc1ccc(C2N(c3ccc(F)cc3)C(=O)C3CCCN32)cc1OC (stereo not given)	21.2*	0.7	-0.5	i	1.1
O=C(NCc1ccc(N2CCCC2=O)cc1)Nc1cccc(Cl)c1	-1.3	-3.2	-1.9	i	-1.4
Clc1cccc(/C=N/Nc2nnc(Cl)c3ccccc23)c1	34.2*	-8.4	3.1	i	-2.5
Cc1c(C=O)c2ccccn2c1C(=O)c1ccccc1Cl	1.7	6.3	.	i	.
SMILES	RanGTP-Impb inh	Platelet DG rel	Runt-SMMHC FRET	Rce1 inh	Runt-CBFb FRET
CCOC(=O)C1=C(C)OC(N)=C(C#N)C1C1CCCCC1 (stereo not given)	1.1	?	0.3	i	-5.4
O=C(CSc1nc2ccccc2s1)N1N=C(c2cccs2)CC1c1ccc(F)cc1 (stereo not given)	1.5	0.5	5.0	+	-0.5
COc1ccccc1C1CN(c2ccccc2)N=C1c1cccs1 (stereo not given)	2.8	2.0	59.4*	i	45.7
Cn1cc(C(c2ccccn2)c2cn(C)c3ccccc23)c2ccccc21	-1.9	3.1	4.0	i	-1.4
Cc1ccc(S(=O)(=O)NC(C)(C)C)cc1C(=O)OCC(=O)N1CCCC1=O	2.7	-13.8	.	i	.
COCCn1nnnc1SCC(=O)c1ccccc1	0.1	-11.2	-1.6	i	83.7*
COC(=O)c1ccc(NC(=O)C(=O)c2cccn2C)cc1	6.2	73.2*	1.6	.	0.3
COc1ccc(C2C(C#N)=C(N)Oc3cc(O)ccc32)cc1Cl (stereo not given)	59.1*	2.1	.	i	.
CN(C)c1ccc(/C=N/NC(=O)c2ccccc2)cc1	1.2	17.6	-3.1	i	0.4
CC(=O)c1sc(NC(=O)COc2ccc(C(C)C)c(C)c2)nc1C	0.4	1.4	1.8	i	-3.3
Cc1ccc(S(=O)(=O)C(C#N)c2nc3ccccc3nc2N2CCN(C)CC2)cc1C (stereo not given)	93.5*	4.4	45.6	i	14.5
COc1ccc(-n2nc(C(=O)NCC(=O)NCCCN3CCOCC3)c3ccccc3c2=O)c(OC)c1	3.0	-0.1	.	i	.
CC(C)Sc1nsc2nc(=O)c(/C=C3\C=Nc4ccccc43)c(N)n12	33.1*	14.8	59.2*	i	17.8
CCOC(=O)N1CCN(C(=O)c2ccc(NS(=O)(=O)c3ccc4[nH]c(=O)[nH]c4c3)cc2)CC1	-1.7	-1.9	.	i	.
CCOC(=O)c1cn(-c2nc(-c3ccc(Cl)cc3)cs2)c2c(F)c(N3CC(C)OC(C)C3)c(F)cc2c1=O (stereo not given)	.	.	-4.4	.	-1.9
C/C(=N\Nc1cc(C)nc(-c2ccccc2O)n1)c1ccccc1O	27.8*	8.2	0.4	i	0.6
CC1CCCCC1NC(=O)c1nn(C)c2c1CS(=O)(=O)c1ccccc1-2 (stereo not given)	-0.3	5.4	.	i	.
Cc1ccc(N2CC(NS(=O)(=O)c3cccnc3)CC2=O)cc1C (stereo not given)	32.5*	-13.7	.	i	.
COC(=O)CSc1nc2sc3c(c2c(=O)n1-c1ccc(OC)cc1)CCN(C)C3	-4.0	-5.8	.	i	.
CCc1c(C)c(C#N)c2nc3ccccc3n2c1NCc1ccco1	?	-10.5	71.6*	i	21.4
COc1ccc(C(=O)N2CCC(n3nccc3NC(=O)C3CCOC3)CC2)cc1 (stereo not given)	1.5	-7.5	.	i	.
CCOC(=O)c1c(C)c(-c2ccccc2)n(CC(=O)N2CCN(C)CC2)c1C	4.9	-1.7	-1.1	i	-0.9
COc1cc2ccccc2cc1C(=O)Nc1sc2c(c1C(N)=O)CCN(C(C)C)C2	46.7*	-11.2	.	i	.
O=C(O)/C=C/c1coc2ccccc2c1=O	35.4*	0.7	2.7	i	1.6

Screens deposited in PubChem by several laboratories.
